IC50 data for 3 compounds are collected here from BindingDB's records for doi:10.1021/jm300345z (University of Copenhagen, 2012).

As a reminder, the pIC50 is −log10 of the IC50, conventionally taken in molar units.

Assay [1] deals with Excitatory amino acid transporter 1 (Homo sapiens, UniProt P43003). Briefly: Inhibition of human EAAT1 expressed in HEK293 cells assessed as inhibition of 3[H]-D-Aspartate uptake after 6 mins by scintillation counting method. Put shortly:
(§1)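 HEK293 cell lines expressing EAAT1, EAAT2 or EAAT3 were cultured and assayed for [³H]-D-aspartate uptake, following an earlier published protocol. Inhibition is reported as IC50 in μM, with pIC50 ± SEM.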

Assay [2] concerns the target T1, Excitatory amino acid transporter 3 (Homo sapiens, UniProt P43005).
T1 sequence (P43005 whole entry): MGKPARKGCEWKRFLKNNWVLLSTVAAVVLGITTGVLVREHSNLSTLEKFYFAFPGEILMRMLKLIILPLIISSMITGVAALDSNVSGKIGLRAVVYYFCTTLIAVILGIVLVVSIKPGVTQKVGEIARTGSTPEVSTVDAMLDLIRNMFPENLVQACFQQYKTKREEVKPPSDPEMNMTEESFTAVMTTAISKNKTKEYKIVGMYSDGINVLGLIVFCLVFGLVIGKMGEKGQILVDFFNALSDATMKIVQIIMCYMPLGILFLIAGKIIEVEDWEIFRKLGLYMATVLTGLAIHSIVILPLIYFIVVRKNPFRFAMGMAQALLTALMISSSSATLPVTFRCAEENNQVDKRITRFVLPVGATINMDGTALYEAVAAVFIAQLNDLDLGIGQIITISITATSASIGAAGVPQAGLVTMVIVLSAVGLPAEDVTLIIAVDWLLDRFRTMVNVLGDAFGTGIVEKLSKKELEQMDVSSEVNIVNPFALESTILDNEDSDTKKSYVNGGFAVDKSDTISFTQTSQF
Briefly: Inhibition of human EAAT3 expressed in HEK293 cells assessed as inhibition of 3[H]-D-Aspartate uptake after 6 mins by scintillation counting method. In outline: as §1

The target of assay [3] is Excitatory amino acid transporter 2 (Homo sapiens, UniProt P43004). Briefly: Inhibition of human EAAT2 expressed in HEK293 cells assessed as inhibition of 3[H]-D-Aspartate uptake after 6 mins by scintillation counting method. In outline:
as §1

pIC50: −log10 of the molar value.

Excitatory amino acid transporter 1, sequence (P43003 whole entry): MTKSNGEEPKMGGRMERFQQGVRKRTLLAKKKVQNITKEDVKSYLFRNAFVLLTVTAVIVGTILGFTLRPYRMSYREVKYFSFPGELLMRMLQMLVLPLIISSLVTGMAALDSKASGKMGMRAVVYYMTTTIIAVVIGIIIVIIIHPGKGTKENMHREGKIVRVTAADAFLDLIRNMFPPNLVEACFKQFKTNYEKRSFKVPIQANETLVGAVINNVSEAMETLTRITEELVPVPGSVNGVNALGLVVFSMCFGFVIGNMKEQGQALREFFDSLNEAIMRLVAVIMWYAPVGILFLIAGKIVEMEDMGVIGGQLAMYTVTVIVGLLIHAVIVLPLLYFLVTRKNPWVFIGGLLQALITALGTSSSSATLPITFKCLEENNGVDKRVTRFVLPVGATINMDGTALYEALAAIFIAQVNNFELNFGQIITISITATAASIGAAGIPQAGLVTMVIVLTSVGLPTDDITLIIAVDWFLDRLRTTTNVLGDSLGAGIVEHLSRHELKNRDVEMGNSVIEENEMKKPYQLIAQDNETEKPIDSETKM
Excitatory amino acid transporter 2, sequence (P43004 whole entry): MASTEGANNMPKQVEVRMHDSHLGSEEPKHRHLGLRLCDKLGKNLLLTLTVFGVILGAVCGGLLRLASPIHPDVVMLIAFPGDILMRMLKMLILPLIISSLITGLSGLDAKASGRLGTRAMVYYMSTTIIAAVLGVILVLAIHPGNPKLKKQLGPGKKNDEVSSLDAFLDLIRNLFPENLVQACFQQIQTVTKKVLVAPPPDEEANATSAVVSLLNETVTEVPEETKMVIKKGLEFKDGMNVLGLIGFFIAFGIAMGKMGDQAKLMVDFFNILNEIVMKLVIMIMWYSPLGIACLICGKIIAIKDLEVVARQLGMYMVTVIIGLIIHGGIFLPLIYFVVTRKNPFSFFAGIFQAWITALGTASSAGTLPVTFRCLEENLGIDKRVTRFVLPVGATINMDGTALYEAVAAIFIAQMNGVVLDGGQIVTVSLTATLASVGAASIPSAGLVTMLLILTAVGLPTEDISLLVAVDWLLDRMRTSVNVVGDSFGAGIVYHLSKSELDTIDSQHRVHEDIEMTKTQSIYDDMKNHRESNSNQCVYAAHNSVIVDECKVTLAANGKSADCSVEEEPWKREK

On to `N#CC1C(=N)OC2=C(C(=O)CN(C(=O)c3ccccc3)C2)C1c1ccccc1` (configuration not stated), for which the pIC50 in assay [1], in assay [2] and in assay [3] was less than 4.00 in each case.

For the compound `CC1(C)C2=C(CC(c3ccccc3)CC2=O)OC(=N)C1C#N` (configuration not stated), in assay [1], the pIC50 was less than 3.52.

Turning to `N#CC1C(=N)OC2=C(C(=O)CN(c3ccccc3)C2)C1c1ccccc1` (configuration not stated), the negative logarithm of the IC50 (pIC50) in assay [1], in assay [2] and in assay [3] was less than 4.00 throughout.
